Only a sample is shown.
PGC1a Ac signal: raises PGC1a acetylation signal in U2OS cells | U2OS PGC1a acetylation AlphaScreen, overnight | activation, % at 15.6 µM | 350,000 compounds, 0.21% hits | AID 651723;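 active means every replicate reaching activation of at least 50%, whatever the mean replicate activation; inconclusive means replicates that disagree or another doubt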;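 further: hits raise the AlphaScreen acetylation signal above neutral controls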
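Test system: U2OS cells expressing flag-PGC1a plus GCN5; Amount: 7000 U2OS cells per well; Compound: single test concentration per compound; Incubation: compound overnight at 37 °C, each detection step 1 h RT; Signal: AlphaScreen lysate read.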
Hep G6PC suppr: hepatocyte G6PC expression change via PGC-1a acetylation activation; shares compounds with PGC1a Ac signal; primary mouse hepatocytes, G6PC mRNA qPCR, forskolin; G6PC suppression (normalized activity, % of positive control; higher = more suppression), % at 26 µM; 240 tested, under 10 active; AID 743463;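 active means dose curves showing G6PC suppression whose half-maximal dose is at most twice the top valid dose; inconclusive means flat curves with moderate negative activity, or unreliable fits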;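 further: G6PC expression relative to GAPDH housekeeping gene as delta delta Ct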
Hep PCK1 suppr: hepatocyte PCK1 expression change via PGC-1a acetylation activation; shares compounds with PGC1a Ac signal; primary mouse hepatocytes, PCK1 mRNA qPCR, forskolin-stimulated; PCK1 expression decrease, unspecified at 26 µM; 230 tested, under 10 active; AID 743465;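 active means compounds lowering PCK1 expression whose fitted half-maximal concentration is at most twice the top tested dose; inconclusive means flat fit with moderate opposite-direction effect, or poor fit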;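 further: higher delta delta Ct means lower PCK1 expression so positive values indicate hits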
PGC1a hep suppr: PGC-1a acetylation activators affecting PGC-1a expression in hepatocytes; shares compounds with PGC1a Ac signal; primary mouse hepatocytes, PGC-1a mRNA qPCR, forskolin; top dose 26 µM; max activity (PGC-1a expression decrease), %; 240 tested, under 10 active; AID 743467;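 active means compound lowering PGC-1a expression with fitted half-maximal concentration at most twice its top tested dose; inconclusive means flat curve with moderate opposite-direction effect, or poor fit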
Each line names hits and unclear results; the compound was inactive in the other large screens (follow-up assays come after a bar, where shown).

O=C1C=C(c2c(O)ccc3ccccc23)c2ccccc2C1=O	none
COc1ccc(NC(=O)/C(Cl)=C(/Cl)S(=O)(=O)Cc2ccccc2)cn1	none
COc1cc(CN2CCCC(CO)(Cc3cccc(Cl)c3)C2)cc2c1OCO2 (centres undefined)	none | Hep G6PC suppr inactive | Hep PCK1 suppr inactive | PGC1a hep suppr inactive
CCS(=O)(=O)N[C@H]1C=C[C@H](CC(=O)N2CCCCC2)O[C@H]1CO	none
CN(CCc1ccccc1)C(=O)c1ccc(NC(=O)Cc2ccc(NC(=O)C3CCN(C(=O)C4CCCCC4)CC3)cc2)cc1	none
Cc1ccc(S(=O)(=O)N(Cc2ccc(F)cc2)Cc2ccco2)cc1	PGC1a Ac signal 70.7 | Hep G6PC suppr inactive | Hep PCK1 suppr inactive | PGC1a hep suppr inconclusive
N#Cc1ccc(-c2ccc([C@@H]3[C@@H]4CN(S(=O)(=O)c5ccc(-c6ccccc6)cc5)C[C@H]3N4)cc2)cc1	none
CO[C@@H]1CN(C)C(=O)c2cc(NC(C)=O)ccc2OC[C@H](C)N(Cc2cc(F)ccc2F)C[C@H]1C	none
Cc1ccc(S(=O)(=O)N/N=C/c2c[nH]c3ccccc23)cc1	none
CCCNC(=O)N(C)C[C@H]1Oc2cc(C#CCC(C)C)ccc2S(=O)(=O)N([C@@H](C)CO)C[C@H]1C	none
Cc1ccc(S(=O)(=O)N[C@@H]2C=C[C@H](CC(=O)NCCN3CCCCC3)O[C@@H]2CO)cc1	none
COc1ccccc1C#Cc1ccc2c(c1)O[C@@H](CN(C)Cc1cccnc1)[C@H](C)CN([C@@H](C)CO)S2(=O)=O	none
CSc1n[nH]c(NC(=O)c2c(-c3c(Cl)cccc3Cl)noc2C)n1	none
Cc1noc(C)c1NC(=O)N(C)C[C@@H]1Oc2ccc(NS(=O)(=O)c3cn(C)cn3)cc2C(=O)N([C@@H](C)CO)C[C@@H]1C	none
COc1cc(O)c(C(CC(=O)N2CCOCC2)c2ccc(N(C)C)cc2)c(OC)c1 (centres undefined)	none
COc1ccc(C)cc1NC(=O)C1CCCN(S(=O)(=O)c2cccs2)C1 (centres undefined)	none
Cc1ccc(Sc2ncnc3onc(C)c23)c(C)c1	none
CCCOC(=O)c1ccc(-n2nnnc2SCC(=O)N2CCCCC2)cc1	none
Cc1ccc(S(=O)(=O)N[C@H]2C=C[C@@H](CC(=O)NCCN3CCCCC3)O[C@H]2CO)cc1	none | Hep PCK1 suppr inactive | PGC1a hep suppr inactive
C[C@@H]1CN([C@@H](C)CO)C(=O)c2c(c3ccccc3n2C)-c2ccccc2CO[C@@H]1CN(C)C(=O)Nc1ccc2c(c1)OCO2	PGC1a Ac signal 81.0 | Hep G6PC suppr inactive | Hep PCK1 suppr inactive | PGC1a hep suppr inactive
CCC(CC)C(=O)c1c[nH]c(C(=O)NCc2ccccc2)c1	PGC1a Ac signal inconclusive | Hep G6PC suppr inactive | Hep PCK1 suppr inactive | PGC1a hep suppr inactive
Cn1cc(-c2ccc(C(=O)NCc3cccc(Cl)c3)c3occc23)cn1	PGC1a Ac signal 59.4 | Hep G6PC suppr inactive | Hep PCK1 suppr inactive | PGC1a hep suppr inactive
CCN(CC)C(=O)[C@H]1CC(CC(=O)NCc2cccc(C(F)(F)F)c2)C(=O)N2CCc3c([nH]c4ccccc34)[C@]12C (some centres undefined)	none
C[C@@H]1CN([C@H](C)CO)C(=O)c2c(c3ccccc3n2C)-c2ccccc2CO[C@@H]1CN(C)C(=O)c1ccccc1	PGC1a Ac signal 57.7 | Hep G6PC suppr inactive | Hep PCK1 suppr inconclusive | PGC1a hep suppr inconclusive
O=C(NCc1ccccc1)N1CCC(n2cnc3cc(F)ccc32)CC1	PGC1a Ac signal 137.6 | Hep PCK1 suppr inactive | PGC1a hep suppr inactive
C[C@@H]1CN([C@@H](C)CO)C(=O)CCCn2cc(nn2)CO[C@H]1CN(C)S(=O)(=O)c1ccccc1	none
Cc1ccc(NC(=O)c2c(C(F)(F)F)nn(C)c2SCc2ccc(Cl)cc2)cc1C	PGC1a Ac signal inconclusive | Hep G6PC suppr inactive | Hep PCK1 suppr inactive | PGC1a hep suppr inactive
CC(=O)c1cccc(NC(=S)NC(=O)c2ccc(Br)cc2)c1	none
CN(C)c1ccnc2sc(C(N)=O)c(N)c12	none
CCc1nnc(N/N=C/c2c(Cl)cccc2Cl)n1N	none
CCOc1cc(CNC2CCCC2)cc(Cl)c1OCc1ccc(F)cc1	none
O=C(Cn1ncc(Cl)c(Cl)c1=O)NC(=O)NC1CCCCC1	none
Cc1ccc(-n2cccn2)c(CN2CCCC(C(=O)c3sccc3C)C2)c1 (centres undefined)	PGC1a Ac signal 68.3 | PGC1a hep suppr inconclusive
O=C(NC(=S)Nc1cc(Cl)ccc1O)c1cccc(Br)c1	none
O=C(Cc1ccccn1)NCC[C@@H]1CC[C@H](NC(=O)Nc2ccc(C(F)(F)F)cc2)[C@H](CO)O1	none
CCN(CC)c1ccc(C(=C2C=CC(=[N+](CC)CC)C=C2)c2ccc(N(CC)CC)cc2)cc1	none
COc1cc(/C=C2\SC(=O)NC2=O)ccc1Oc1ccc([N+](=O)[O-])cn1	none
O=C(O)C1C2CC3OC(=O)C1C3C2 (centres undefined)	none
COc1cc(C=C(C(C)=O)C(C)=O)ccc1O	none
OC(CN1c2ccccc2Sc2ccccc21)Cn1nnc2ccccc21 (centres undefined)	PGC1a Ac signal 75.8 | Hep PCK1 suppr inactive | PGC1a hep suppr inactive
C[C@H]1CN([C@@H](C)CO)C(=O)c2cc(/C=C/c3ccccc3)cnc2O[C@H]1CN(C)C(=O)CN(C)C	none
COc1cccc(NC(=O)c2ccccc2-c2ccccc2C(=O)O)c1	none
CC(C)NC(=O)N(C)C[C@H]1OCCCC[C@@H](C)Oc2ccc(NC(=O)Nc3ccc(C(F)(F)F)cc3)cc2C(=O)N([C@H](C)CO)C[C@@H]1C	none
CN(Cc1cnc2nc(N)nc(N)c2n1)c1ccc(C(=O)N[C@@H](CCC(=O)O)C(=O)O)cc1	none
C[C@@H]1CN([C@H](C)CO)C(=O)c2cccc(NC(=O)C3CCCCC3)c2O[C@@H]1CN(C)CC1CCCCC1	none
CC(/C=N/NC(=O)c1cc(-c2ccc(Cl)cc2)nc2ccccc12)=C\c1ccco1	none
Cc1cccc(C(=O)O/N=C/c2c(Cl)n(C)c3ccccc23)c1	none
C[C@@H]1CN([C@@H](C)CO)C(=O)c2cc(NS(C)(=O)=O)ccc2O[C@@H](C)CCCCO[C@H]1CN(C)C(=O)Nc1ccc(F)cc1	none
N#Cc1cccc(C(c2nnnn2C2CCCC2)N2CCCCCC2)c1 (centres undefined)	PGC1a Ac signal inconclusive | Hep G6PC suppr inactive | Hep PCK1 suppr inactive | PGC1a hep suppr inactive
O=c1[nH]c2nc(Cl)nc(Cl)c2[nH]1	none
CCOc1ccc(N2CC(C(=O)Nc3ccc(S(=O)(=O)NCC4CCCO4)cc3)CC2=O)cc1 (centres undefined)	none
O=C(CNC(=O)C1CCCCC1)OCC(=O)c1ccc(Cl)s1	none
O=C(O)C1CCCN1S(=O)(=O)c1cc(Cl)ccc1Cl (centres undefined)	none
C[C@@H]1CN([C@H](C)CO)C(=O)c2cc(-c3ccccc3)cnc2O[C@@H]1CN(C)C(=O)Cc1ccccc1	none
C[C@H](CO)N1C[C@H](C)[C@@H](CN(C)CC2CC2)Oc2cc(-c3cccnc3)ccc2S1(=O)=O	none
C[C@@H]1CN([C@H](C)CO)C(=O)c2c(c3ccccc3n2C)-c2ccccc2CO[C@@H]1CN(C)C(=O)Nc1ccccc1C(F)(F)F	PGC1a Ac signal 96.5 | Hep G6PC suppr inactive | Hep PCK1 suppr inactive | PGC1a hep suppr inactive
O=c1oc(-c2ccccc2)nc2sc3c(c12)CCC3	none
O=C(Cc1ccc(Cl)cc1)c1c[nH]c(C(=O)NCc2cccnc2)c1	PGC1a Ac signal 64.6 | Hep G6PC suppr inactive | Hep PCK1 suppr inactive | PGC1a hep suppr inactive
CCN(CC)CC(=O)N1c2ccccc2CCc2ccc(NC(=O)c3cc(OC)c(OC)c(OC)c3)cc21	none | Hep G6PC suppr inactive | Hep PCK1 suppr inconclusive | PGC1a hep suppr inactive
O=C(NCc1cccnc1)c1ccc(NC(=O)c2ccc(Br)cc2)cc1	PGC1a Ac signal 84.2 | Hep G6PC suppr inactive | Hep PCK1 suppr inactive | PGC1a hep suppr inactive
O=C(CCC1CCCN(C(=O)c2cc(C3CC3)[nH]n2)C1)N1CCN(c2ccccn2)CC1 (centres undefined)	none
CC(C)(C)c1ccc(C(=O)c2c[nH]c(C(=O)NCc3cccnc3)c2)cc1	PGC1a Ac signal 257.1 | Hep G6PC suppr inactive | PGC1a hep suppr inconclusive

Bioassay records: PubChem, Broad Institute
